Measurements taken from PMC5589077 (ACS chemical neuroscience, 2015).
“And” between values parts separate entries of the source, which are not always exact repeats. Equal values may be shown once. Read-outs that look alike come from different tables or passages of the source.

Columns and labels:
nAChRs = details: cited from earlier work; for Ki: read-out: Ki for inhibition of [3H]epibatidine binding to nAChRs
α6β2*-nAChR [1] = details: rat striatal synaptosomes; cited from earlier work
α6β2*-nAChR [2] = details: read-out: Ki, striatal α6β2*-nAChR; monkey; cited from earlier work
α4β2*-nAChR [3] = details: monkey striatal synaptosomes, cited from earlier work
Chain of α4β2*-nAChR (Q9ERK7 26-501): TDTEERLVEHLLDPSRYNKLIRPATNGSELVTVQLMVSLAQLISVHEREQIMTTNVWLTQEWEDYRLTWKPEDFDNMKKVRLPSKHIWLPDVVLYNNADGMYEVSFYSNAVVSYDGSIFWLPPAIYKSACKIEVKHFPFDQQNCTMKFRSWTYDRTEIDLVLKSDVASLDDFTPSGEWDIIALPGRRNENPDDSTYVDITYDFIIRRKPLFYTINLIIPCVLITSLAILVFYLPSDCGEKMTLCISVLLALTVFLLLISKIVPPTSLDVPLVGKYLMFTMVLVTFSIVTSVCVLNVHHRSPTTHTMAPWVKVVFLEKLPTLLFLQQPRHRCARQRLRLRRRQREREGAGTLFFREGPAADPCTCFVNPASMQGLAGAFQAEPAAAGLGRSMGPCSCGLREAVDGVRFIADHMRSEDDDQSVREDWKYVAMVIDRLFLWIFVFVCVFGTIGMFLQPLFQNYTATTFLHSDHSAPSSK
Chain of α4β2*-nAChR (O70174 31-629, further chain): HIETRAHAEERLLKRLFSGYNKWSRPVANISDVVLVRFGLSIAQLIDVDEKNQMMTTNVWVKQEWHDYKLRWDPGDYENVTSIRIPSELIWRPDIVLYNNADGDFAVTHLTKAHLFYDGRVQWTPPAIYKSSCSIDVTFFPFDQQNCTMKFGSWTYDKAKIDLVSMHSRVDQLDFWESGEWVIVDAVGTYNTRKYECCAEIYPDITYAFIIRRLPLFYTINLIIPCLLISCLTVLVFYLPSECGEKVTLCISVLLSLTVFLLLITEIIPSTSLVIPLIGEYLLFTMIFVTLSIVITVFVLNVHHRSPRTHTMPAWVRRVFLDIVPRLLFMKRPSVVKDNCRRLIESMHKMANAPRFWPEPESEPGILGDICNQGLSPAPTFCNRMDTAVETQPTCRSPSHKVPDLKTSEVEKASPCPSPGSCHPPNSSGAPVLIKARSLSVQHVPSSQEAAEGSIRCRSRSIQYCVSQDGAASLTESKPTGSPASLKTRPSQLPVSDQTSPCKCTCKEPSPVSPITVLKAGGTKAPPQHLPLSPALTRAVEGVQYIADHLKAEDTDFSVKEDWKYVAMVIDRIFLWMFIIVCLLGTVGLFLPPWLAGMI

α6β2*-nAChR [4] = details: monkey striatal synaptosomes; cited from earlier work
α4β2*-nAChR [5] = details: rat striatal synaptosomes, cited from earlier work
α6β2*- and α4β2*-nAChRs = details: via activation of α6β2*- and α4β2*-nAChRs; cited from earlier work
[6] = pretreatment with nonreinforcing doses, without affecting motor function; cited from earlier work
α6β2*-nAChR in α5KO = α6β2*-nAChR in α5KO (Mus musculus, UniProt Q9ERK7+Q9R0W9); assay type: cell-based; details: for max (% nic) dopamine release, α6β2 in α5KO: 10 μM (+) PHT or 100 μM (−) PHT compared to 10 μM nic response; for EC50: read-out: EC50 dopamine release, α6β2 in α5KO, α5KO mice
Chain of α6β2*-nAChR in α5KO (Q9R0W9 26-494): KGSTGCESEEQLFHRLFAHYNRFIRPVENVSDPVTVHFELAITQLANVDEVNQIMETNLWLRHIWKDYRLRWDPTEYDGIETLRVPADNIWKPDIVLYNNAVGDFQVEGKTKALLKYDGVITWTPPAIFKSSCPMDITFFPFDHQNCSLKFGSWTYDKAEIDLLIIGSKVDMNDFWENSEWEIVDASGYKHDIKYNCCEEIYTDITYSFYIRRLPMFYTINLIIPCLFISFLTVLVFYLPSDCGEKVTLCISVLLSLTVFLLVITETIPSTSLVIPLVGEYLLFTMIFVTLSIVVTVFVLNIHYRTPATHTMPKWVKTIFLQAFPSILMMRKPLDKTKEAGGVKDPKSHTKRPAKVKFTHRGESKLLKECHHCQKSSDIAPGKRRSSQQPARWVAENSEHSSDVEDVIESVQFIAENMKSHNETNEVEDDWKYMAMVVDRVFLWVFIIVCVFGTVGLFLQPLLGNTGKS
Chain of α6β2*-nAChR in α5KO (Q9ERK7 26-501): as the sequence (Q9ERK7 26-501) above

mouse [7] = details: cited from earlier work
α4β2-nAChR = details: cited from earlier work
α6β2*-nAChR [8] = target: T1, α6β2*-nAChR (Mus musculus, UniProt Q9ERK7+Q9R0W9); assay type: cell-based; details: for max (% nic) dopamine release, sens α6β2: 10 μM (+) PHT or 100 μM (−) PHT compared to 10 μM nic response
T1 sequence (Q9ERK7 26-501): as above
T1 sequence (Q9R0W9 26-494): as the sequence (Q9R0W9 26-494) above

5HT2C = 5HT2C (Homo sapiens, UniProt P28335); test: off-target radioligand binding assay; details: 10 μM
ICR mice [9] = test: conditioned place preference; assay type: in vivo, mouse
Outline: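 Test compound given s.c. 15 min before conditioning, in an unbiased three-chamber CPP. Male ICR mice, 8–10 weeks old, n = 8 per group. Baseline day 1: 5 min habituation, 15 min test. Then 3 days of twice-daily 20 min sessions, ≥5 h apart; test on day 5. Score: drug-paired-side time after minus before conditioning; mean ± SEM, p < 0.05 versus vehicle.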

[10] = 62 receptor/enzyme screen; assay type: binding; details: 10 μM
Outline: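 Profiling in a 62-target radioligand and enzyme panel. Test compound was run at 100 nM and 10 000 nM, in duplicate. The work was done by a contractor to the NIDA Addiction Treatment Discovery Program.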

rat α4β2-nAChR = rat α4β2-nAChR (Rattus norvegicus, UniProt P09483+P12390); assay type: cell-based; details: for antagonism (% of EC50 ACh remaining) α4β2: 100 μM compound, ACh 70 μM; for IC50: read-out: antagonism, IC50 α4β2, vs EC50 ACh 70 μM
Chain of rat α4β2-nAChR (P12390 25-500): as the sequence (Q9ERK7 26-501) above, with T350A, M371V, Q379R, A383T, L387P, M391V, I449V, S468P counted along it
Chain of rat α4β2-nAChR (P09483 31-630): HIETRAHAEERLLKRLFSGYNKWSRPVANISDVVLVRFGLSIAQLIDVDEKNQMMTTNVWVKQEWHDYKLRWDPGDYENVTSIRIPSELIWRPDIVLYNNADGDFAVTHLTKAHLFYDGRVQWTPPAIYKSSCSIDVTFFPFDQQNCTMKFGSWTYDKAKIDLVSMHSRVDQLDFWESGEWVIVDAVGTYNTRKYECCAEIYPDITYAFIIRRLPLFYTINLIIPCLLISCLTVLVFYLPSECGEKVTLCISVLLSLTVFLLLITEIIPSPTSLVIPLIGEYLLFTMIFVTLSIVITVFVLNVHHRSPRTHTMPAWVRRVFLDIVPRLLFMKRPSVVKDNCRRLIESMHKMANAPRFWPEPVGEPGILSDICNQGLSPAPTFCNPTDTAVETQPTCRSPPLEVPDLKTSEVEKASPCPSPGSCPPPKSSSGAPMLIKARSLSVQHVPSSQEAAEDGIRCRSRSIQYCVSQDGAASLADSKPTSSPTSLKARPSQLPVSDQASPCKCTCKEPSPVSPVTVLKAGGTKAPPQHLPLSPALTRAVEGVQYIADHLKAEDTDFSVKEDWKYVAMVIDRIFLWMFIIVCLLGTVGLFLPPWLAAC

ICR mice [11] = test: blockade of nicotine-induced CPP; assay type: in vivo, mouse; details: 15 min before nicotine 0.5 mg/kg s.c.
Outline: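 Male ICR mice, 8–10 weeks old, n = 8 per group, in an unbiased three-chamber CPP. Day 1: 5 min habituation, then a 15 min baseline, with the paired side randomised. Days 2–4: two 20 min sessions daily, ≥5 h apart, nicotine 0.5 mg/kg s.c. (saline, free base) versus saline. Test compound or vehicle s.c. 15 min before nicotine. Day 5 retest.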

κ opioid receptor = κ opioid receptor (Homo sapiens, UniProt P41145); test: off-target radioligand binding assay; details: 10 μM
α4β2*-nAChR [12] = assay type: cell-based, mouse; details: for max (% nic) dopamine release, res α4β2: 10 μM (+) PHT or 100 μM (−) PHT compared to 10 μM nic response
DAT = DAT (Homo sapiens, UniProt Q01959); test: off-target radioligand binding assay; details: 10 μM
mouse [13] = details: cited from earlier work; for activity in tail-flick test given intrathecally: intrathecally 10 μg/mouse
δ opioid receptor = δ opioid receptor (Homo sapiens, UniProt P41143); test: off-target radioligand binding assay; details: 10 μM
rat α7-nAChR = rat α7-nAChR (Rattus norvegicus, UniProt Q05941); assay type: cell-based; details: for antagonism (% of EC50 ACh remaining) α7: 100 μM compound, ACh 300 μM; for IC50: read-out: antagonism, IC50 α7, vs EC50 ACh 300 μM
Chain of rat α7-nAChR (Q05941 23-502): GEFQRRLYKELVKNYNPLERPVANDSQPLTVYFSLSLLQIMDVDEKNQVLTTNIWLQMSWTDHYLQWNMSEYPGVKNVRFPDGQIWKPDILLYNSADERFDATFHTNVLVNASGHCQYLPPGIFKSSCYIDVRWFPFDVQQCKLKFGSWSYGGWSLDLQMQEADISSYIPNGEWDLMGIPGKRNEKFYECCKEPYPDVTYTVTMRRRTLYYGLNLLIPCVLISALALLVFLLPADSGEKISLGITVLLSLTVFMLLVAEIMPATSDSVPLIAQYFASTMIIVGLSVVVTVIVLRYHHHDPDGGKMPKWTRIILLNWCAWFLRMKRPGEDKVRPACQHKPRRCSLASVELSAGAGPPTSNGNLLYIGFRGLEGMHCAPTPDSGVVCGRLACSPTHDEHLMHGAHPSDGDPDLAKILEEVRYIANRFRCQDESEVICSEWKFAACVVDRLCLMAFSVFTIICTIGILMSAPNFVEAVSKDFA

α4β2*-nAChR in α5KO = α4β2*-nAChR in α5KO (Mus musculus, UniProt O70174+Q9ERK7); assay type: cell-based; details: for max (% nic) dopamine release, α4β2 in α5KO*: 10 μM (+) PHT or 100 μM (−) PHT compared to 10 μM nic response; for EC50: read-out: EC50 dopamine release, α4β2 in α5KO*, α5KO mice
Chain of α4β2*-nAChR in α5KO (O70174 31-629): as the sequence (O70174 31-629, further chain) above
Chain of α4β2*-nAChR in α5KO (Q9ERK7 26-501): as the sequence (Q9ERK7 26-501) above

DAD3 = DAD3 (Homo sapiens, UniProt P35462); test: off-target radioligand binding assay; details: 10 μM
μ opioid receptor = μ opioid receptor (Homo sapiens, UniProt P35372); test: off-target radioligand binding assay; details: 10 μM
Chain of μ opioid receptor (P35372 whole entry): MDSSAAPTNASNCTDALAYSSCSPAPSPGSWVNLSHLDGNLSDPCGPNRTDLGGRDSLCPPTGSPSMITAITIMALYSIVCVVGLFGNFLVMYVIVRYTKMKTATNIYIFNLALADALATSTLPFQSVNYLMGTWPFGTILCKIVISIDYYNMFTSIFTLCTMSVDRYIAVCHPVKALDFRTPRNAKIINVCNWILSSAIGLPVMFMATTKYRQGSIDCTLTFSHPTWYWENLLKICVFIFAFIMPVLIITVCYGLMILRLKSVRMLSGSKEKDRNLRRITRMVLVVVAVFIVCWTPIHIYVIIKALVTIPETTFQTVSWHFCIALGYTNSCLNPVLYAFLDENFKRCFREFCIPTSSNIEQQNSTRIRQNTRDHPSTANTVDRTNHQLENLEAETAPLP

mouse [14] = details: cited from earlier work; remark: listed apart in the source
5HT2A = 5HT2A (Homo sapiens, UniProt P28223); test: off-target radioligand binding assay; details: 10 μM
mouse [15] = details: cited from earlier work; remark: listed apart in the source
α6β2*-nAChR [16] = target: T1, α6β2*-nAChR; details: read-out: binding Ki, α6β2; [125I]epibatidine; striatum and olfactory tubercle membranes from α4KO mice
SERT = SERT (Homo sapiens, UniProt P31645); test: off-target radioligand binding assay; details: 10 μM
NET = NET (Homo sapiens, UniProt P23975); test: off-target radioligand binding assay; details: 10 μM
Outline: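 Inhibition of specific [125I]RTI-55 binding to the norepinephrine transporter, with test compound at 10 μM. The screen was run by a NIDA drug-discovery program contractor.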

DAD2 = DAD2 (Homo sapiens, UniProt P14416); test: off-target radioligand binding assay; details: 10 μM
5HT1A = 5HT1A (Homo sapiens, UniProt P08908); test: off-target radioligand binding assay; details: 10 μM
DAD4 = DAD4 (Homo sapiens, UniProt P21917); test: off-target radioligand binding assay; details: 10 μM
Chain of DAD4 (P21917 whole entry): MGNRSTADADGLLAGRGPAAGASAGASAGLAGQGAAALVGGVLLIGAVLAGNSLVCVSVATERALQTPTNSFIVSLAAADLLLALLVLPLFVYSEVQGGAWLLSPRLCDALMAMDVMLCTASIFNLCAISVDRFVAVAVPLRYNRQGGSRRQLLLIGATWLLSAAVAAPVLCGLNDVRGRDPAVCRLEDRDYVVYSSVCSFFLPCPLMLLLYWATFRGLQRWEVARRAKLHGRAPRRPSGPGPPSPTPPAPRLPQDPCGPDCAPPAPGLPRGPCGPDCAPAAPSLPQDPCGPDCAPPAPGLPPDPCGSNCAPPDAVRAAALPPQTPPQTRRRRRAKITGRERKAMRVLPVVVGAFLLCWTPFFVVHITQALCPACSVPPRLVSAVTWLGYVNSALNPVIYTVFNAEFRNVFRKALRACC

rat α3β4-nAChR = rat α3β4-nAChR (Rattus norvegicus, UniProt P04757+P12392); assay type: cell-based; details: for antagonism (% of EC50 ACh remaining) α3β4: 100 μM compound, ACh 200 μM; for IC50: read-out: antagonism, IC50 α3β4, vs EC50 ACh 200 μM
Chain of rat α3β4-nAChR (P12392 21-495): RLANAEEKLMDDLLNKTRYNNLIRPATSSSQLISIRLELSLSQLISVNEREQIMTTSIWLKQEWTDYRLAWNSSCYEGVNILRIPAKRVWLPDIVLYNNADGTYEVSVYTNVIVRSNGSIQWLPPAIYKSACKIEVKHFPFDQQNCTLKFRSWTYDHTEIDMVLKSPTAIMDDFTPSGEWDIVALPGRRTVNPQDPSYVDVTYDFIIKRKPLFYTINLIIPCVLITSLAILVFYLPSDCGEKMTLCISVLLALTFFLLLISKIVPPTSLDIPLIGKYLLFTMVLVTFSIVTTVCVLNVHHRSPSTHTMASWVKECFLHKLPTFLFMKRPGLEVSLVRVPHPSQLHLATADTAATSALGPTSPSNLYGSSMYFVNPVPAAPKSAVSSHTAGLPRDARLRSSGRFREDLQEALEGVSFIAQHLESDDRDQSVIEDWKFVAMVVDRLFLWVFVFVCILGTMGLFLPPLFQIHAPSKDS
Chain of rat α3β4-nAChR (P04757 26-499): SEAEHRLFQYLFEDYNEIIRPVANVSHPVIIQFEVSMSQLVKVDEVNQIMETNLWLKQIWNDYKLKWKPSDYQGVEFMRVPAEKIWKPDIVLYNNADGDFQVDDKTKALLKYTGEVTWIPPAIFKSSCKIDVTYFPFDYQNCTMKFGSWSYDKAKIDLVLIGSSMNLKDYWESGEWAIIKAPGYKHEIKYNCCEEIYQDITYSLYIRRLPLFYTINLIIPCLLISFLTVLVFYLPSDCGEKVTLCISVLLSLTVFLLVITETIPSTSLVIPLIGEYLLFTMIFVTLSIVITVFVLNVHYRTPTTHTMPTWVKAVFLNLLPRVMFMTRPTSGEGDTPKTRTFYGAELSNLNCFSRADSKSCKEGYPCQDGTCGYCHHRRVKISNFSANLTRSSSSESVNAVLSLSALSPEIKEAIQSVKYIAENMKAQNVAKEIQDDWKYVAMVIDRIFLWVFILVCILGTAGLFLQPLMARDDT

DAD1 = DAD1 (Homo sapiens, UniProt P21728); test: off-target radioligand binding assay; details: 10 μM
α4α6β2-nAChRs = details: cited from earlier work
[17] = percentage of the Emax for acetylcholine

## Pyrido[3,4]homotropane [PHT]
nAChRs
  Ki: 6.2 nM

## c1cnc2cc3c(cc2n1)[C@@H]1CNC[C@H]3C1 [varenicline, 6,7,8,9,10-Tetrahydro-6,10-methano-6H-pyyrazino[2,3-h][3]benzazepine]
α6β2*-nAChR [1]
  maximal efficacy at α6β2-nAChR: 49%
α6β2*-nAChR [2]
  Ki: 0.13 nM
α4β2*-nAChR [3]
  Emax, α4β2*-nAChR: […]
α4β2*-nAChR [3]; read-out: EC50, α4β2*-nAChR-mediated [3H]DA-release
  EC50: […]
α6β2*-nAChR [4]
  Emax, α6β2*-nAChR: 13%
α4β2*-nAChR [5]
  maximal efficacy at α4β2-nAChR: […]
α4β2*-nAChR [5]; read-out: EC50, α4β2*-nAChR-mediated [3H]DA release
  EC50: […]

## Cc1ncccc1OC[C@@H]1CCCN1 [ABT-089, 2-Methyl-3-[(2S)-pyrrolidin-2-yl]methoxypyridine]
α6β2*- and α4β2*-nAChRs
  effect on in vitro striatal DA release: increases in vitro striatal DA release

## O=c1cccc2n1CC1CC2CN(CCN2CC3CC(C2)c2cccc(=O)n2C3)C1 [CC4, 1,2-bis-N-Cystinylethane]
[6]
  effect on nicotine-induced self-administration and CPP: significantly reduced

## Pyrido[3,4]homotropane [(−)-PHT]
α6β2*-nAChR in α5KO
  max (% nic) dopamine release, α6β2 in α5KO: 96%
  EC50: 2000 nM
Mouse [7]
  AD50, antagonism of antinociceptive effects of nicotine in the hot-plate test: 0.8 µg/kg
  antinociceptive (agonist) activity in hot-plate test: inactive
α4β2-nAChR
  activation of currents at α4β2-nAChR: did not activate currents
α6β2*-nAChR [8]
  max (% nic) dopamine release, sens α6β2: 109%
5HT2C
  activity in radioligand binding assay, 5HT2C: inactive
ICR mice [9]; all doses tested, s.c.
  induction of significant preference in the CPP test: ineffective
[10]
  activity at off site targets in 62 receptor/enzyme screen (NovaScreen): inactive
Rat α4β2-nAChR
  antagonism (% of EC50 ACh remaining) α4β2: 41 ± 4%
  IC50: 99 ± 13 µM
ICR mice [11]; pretreatment 0.05 mg/kg
  blockade of nicotine-induced CPP: completely preventing nicotine preference
κ opioid receptor
  activity in radioligand binding assay, κ opioid receptor: inactive
α4β2*-nAChR [12]
  max (% nic) dopamine release, res α4β2: 17%
DAT
  activity in radioligand binding assay, DAT: inactive
Mouse [13]
  activity in tail-flick test given intrathecally: inactive
Mouse [13]; mouse
  AD50, antagonism of nicotine-induced antinociception in the tail-flick test: 0.07 µg/kg
  antinociceptive (agonist) activity in tail-flick test: inactive
nAChRs
  Ki: 346 nM
δ opioid receptor
  activity in radioligand binding assay, δ opioid receptor: inactive
Rat α7-nAChR
  antagonism (% of EC50 ACh remaining) α7: 84± 10%
  IC50: 353 ± 34 µM
α4β2*-nAChR in α5KO
  max (% nic) dopamine release, α4β2 in α5KO*: 10%
  EC50: 700 nM
DAD3
  activity in radioligand binding assay, DAD3: inactive
μ opioid receptor
  activity in radioligand binding assay, μ opioid receptor: inactive
Mouse [14]
  activity in locomotor-activity test: inactive
5HT2A
  activity in radioligand binding assay, 5HT2A: inactive
Mouse [15]
  activity in hypothermia test: inactive
α6β2*-nAChR [16]
  Ki: 629 nM
SERT
  activity in radioligand binding assay, SERT: inactive
NET
  activity in radioligand binding assay, NET: inactive
DAD2
  activity in radioligand binding assay, DAD2: inactive
5HT1A
  activity in radioligand binding assay, 5HT1A: inactive
DAD4
  activity in radioligand binding assay, DAD4: inactive
Rat α3β4-nAChR
  antagonist selectivity for α3β4- relative to α4β2-nAChR: 3 fold
  antagonist selectivity for α3β4- relative to α7-nAChR: 11 fold
  antagonism (% of EC50 ACh remaining) α3β4: 32 ± 3%
  IC50: 33 ± 6 µM
DAD1
  activity in radioligand binding assay, DAD1: inactive

## CN1CCC[C@H]1c1cccnc1 [Nicotine, nicotine]
α4α6β2-nAChRs
  partial agonist activity at α4α6β2-nAChRs: 70%

## Pyrido[3,4]homotropane [(+)-PHT]
α6β2*-nAChR in α5KO
  max (% nic) dopamine release, α6β2 in α5KO: 125%
  EC50: 200 nM
Mouse [7]
  antinociceptive (agonist) activity in hot-plate test: no antinociceptive activity
α4β2-nAChR; read-out: EC50 at α4β2-nAChR
  EC50: 5.5 µM
α4β2-nAChR; versus full agonist acetylcholine (1 mM)
  intrinsic activity at α4β2-nAChR: 17%
α6β2*-nAChR [8]
  max (% nic) dopamine release, sens α6β2: 94%
α6β2*-nAChR [8]; wild type mice
  potency relative to (−)-PHT at the α6β2*-nAChR (DA release EC50): 30 fold
5HT2C
  activity in radioligand binding assay, 5HT2C: inactive
ICR mice [9]; 3 mg/kg s.c., 15 min before conditioning
  CPP scores: significantly increased
[10]
  activity at off site targets in 62 receptor/enzyme screen (NovaScreen): inactive
Rat α4β2-nAChR
  agonist potency at α4β2-nAChR compared to α3β4-nAChR (EC50 comparison): 12 fold
  antagonist selectivity for α4β2- relative to α3β4-nAChR (IC50 comparison): 15 fold
  antagonist selectivity for α4β2- relative to α7-nAChR (IC50 comparison): 45 fold
  antagonism (% of EC50 ACh remaining) α4β2: 17 ± 3%
  IC50: 16 ± 3 µM
Rat α4β2-nAChR; [17]
  agonist activity α4β2 Emax (% ACh): 4.6 % ACh and 4.6 ± 0.4 % ACh
Rat α4β2-nAChR; read-out: agonist activity α4β2 EC50, concentration–response curve
  EC50: 4 ± 1 µM
ICR mice [11]; pretreatment 1 mg/kg
  preference scores in comparison to nicotine alone: significantly reduced
κ opioid receptor
  activity in radioligand binding assay, κ opioid receptor: inactive
α4β2*-nAChR [12]
  max (% nic) dopamine release, res α4β2: 33%
α4β2*-nAChR [12]; wild type mice
  potency relative to (−)-PHT at the α4β2*-nAChR (DA release EC50): 10 fold
DAT
  activity in radioligand binding assay, DAT: inactive
Mouse [13]
  activity in tail-flick test given intrathecally: no antinociceptive activity
Mouse [13]; mouse
  antinociceptive (agonist) activity in tail-flick test: no antinociceptive activity
nAChRs
  affinity relative to (−)-PHT for inhibition of [3H]epibatidine binding: 266 times
  Ki: 1.29 nM
δ opioid receptor
  activity in radioligand binding assay, δ opioid receptor: inactive
Rat α7-nAChR
  antagonism (% of EC50 ACh remaining) α7: 87± 1%
  IC50: 720 ± 290 µM
α4β2*-nAChR in α5KO
  max (% nic) dopamine release, α4β2 in α5KO*: 13%
  EC50: 2000 nM
DAD3
  activity in radioligand binding assay, DAD3: inactive
μ opioid receptor
  activity in radioligand binding assay, μ opioid receptor: inactive
Mouse [14]
  activity in locomotor-activity test: weak activity
5HT2A
  activity in radioligand binding assay, 5HT2A: inactive
Mouse [15]
  activity in hypothermia test: weak activity
α6β2*-nAChR [16]
  Ki: 28 nM
SERT
  activity in radioligand binding assay, SERT: inactive
NET
  inhibition of specific [125I]RTI-55 binding to the NET: 61%
DAD2
  activity in radioligand binding assay, DAD2: inactive
5HT1A
  activity in radioligand binding assay, 5HT1A: inactive
DAD4
  activity in radioligand binding assay, DAD4: inactive
Rat α3β4-nAChR
  antagonism (% of EC50 ACh remaining) α3β4: 93 ± 3%
  IC50: 242 ± 13 µM
Rat α3β4-nAChR; [17]
  agonist activity α3β4 Emax (% ACh): 8.4 % ACh and 8.4 ± 0.5 % ACh
Rat α3β4-nAChR; read-out: agonist activity α3β4 EC50, concentration–response curve
  EC50: 50 ± 6 µM
DAD1
  activity in radioligand binding assay, DAD1: inactive
